TNAP act DEA: human TNAP enzyme activators, primary screen, biochemical, luminescent, intermediate phosphate acceptor level | Alkaline phosphatase, tissue-nonspecific isozyme (Homo sapiens), P05186 | purified TNAP, CDP-star luminescence, 100 mM DEA, 30 min; stronger effect = higher value; scale: 0 levamisole-inhibited, 1 vehicle-only enzyme | activation factor at 20 µM | 64,000 tested, under 10 active;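 active means activation factor of at least 2 at 20 µM, relative to controls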
CD11b adhes enh: enhancers of CD11b/CD18 adhesion to fibrinogen, primary screen, K562 cells, luminescence; ATPlite luminescence; Integrin beta-2 (Homo sapiens) + Integrin alpha-M (Homo sapiens), P05107+P11215; actives 0.07% (n = 93,000); AID 1499, 2009; activation, % at 10 µM;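 active means 10 µM primary screen giving 50% or more activity, confirmed by 40% or more on retest at that dose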
MT1-MMP txn act: MT1-MMP promoter reporter activation – cell-based, luciferase luminescence, primary screen. HT1080 MT1-MMP promoter luciferase reporter, overnight; stronger effect = higher value. activation factor at 10 µM. AID 750, 2007. actives 0.16% (n = 86,000);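 active means activation factor of at least 2 for MT1-MMP transcription at 10 µM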
SF1 activator: activators of human SF-1, primary screen, cell-based, CHO-K1, Gal4-SF-1 LBD, luciferase luminescence. CHO-K1 Gal4-SF-1 LBD luciferase reporter; % increase over DMSO SF-1-specific signal. Steroidogenic factor 1 (Homo sapiens), Q13285. activation, % at 10 µM. actives 1.9% (n = 65,000);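 active means activation above the mean activation of all tested compounds plus 3 SD, cut at about 50% in these data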
Target sequence (Q13285 whole entry, looked up, the tested form may be a part): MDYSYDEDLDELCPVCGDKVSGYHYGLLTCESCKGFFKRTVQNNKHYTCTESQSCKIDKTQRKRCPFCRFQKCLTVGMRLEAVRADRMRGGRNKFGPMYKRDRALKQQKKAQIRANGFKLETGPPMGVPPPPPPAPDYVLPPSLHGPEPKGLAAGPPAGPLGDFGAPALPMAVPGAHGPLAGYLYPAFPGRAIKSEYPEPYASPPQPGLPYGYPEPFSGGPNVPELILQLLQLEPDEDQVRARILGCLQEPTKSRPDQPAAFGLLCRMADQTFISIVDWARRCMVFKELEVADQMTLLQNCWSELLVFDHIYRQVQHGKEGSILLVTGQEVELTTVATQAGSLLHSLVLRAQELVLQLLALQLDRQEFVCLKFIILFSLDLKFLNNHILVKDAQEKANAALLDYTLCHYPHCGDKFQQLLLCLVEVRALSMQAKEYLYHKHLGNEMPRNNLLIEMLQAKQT
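System: CHO-K1 cells with Gal4–hSF-1 LBD chimera plus Gal4-driven luciferase; quantity: 4,000 CHO-K1 cells per well; compound: one dose, 10 µM compound, 1% DMSO; times: 20 h compound treatment, 37 °C; measured by: SteadyLite luciferase luminescence; read-out: percent activation versus DMSO; benchmarks: DMSO and mock-transfected background; replicates: one test per compound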
Mac1 fbg inh: inhibitors of CD11b/CD18 adhesion to fibrinogen, primary screen, K562 cells, luminescence; inhibition, % at 10 µM; ATPlite luminescence; Mn2+ added to activate the integrin; AID 1497, 2009; actives 0.54% (n = 93,000);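 active means primary inhibition of 50% or more at 10 µM, then 40% or more on retest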
RORa activator: activators of orphan receptor RORA, primary screen, cell-based, luminescence; actives 1.5% (n = 65,000); activation, % at 10 µM; CHO-K1 Gal4-RORA LBD luciferase reporter; percent increase over mock-subtracted basal signal; AID 560, 2006; Nuclear receptor ROR-alpha (Homo sapiens), P35398;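 active means activation above the mean of all tested compounds plus 3 SD, cut at about 49% in these data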;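 further: 0% = DMSO-treated RORA cells and 100% = added signal equal to DMSO minus mock-transfected cells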
An asterisk follows results filed as active; . = not tested or not shown. Compounds with a hit are over-represented: about 2.1% of the library has one in this group of screens.

SMILES	TNAP act DEA	CD11b adhes enh	MT1-MMP txn act	SF1 activator	Mac1 fbg inh	RORa activator
Oc1ccccc1-c1cc(-c2ccc3c(c2)OCCO3)n[nH]1	1.2	1	0.2	36	34	55*
COc1cccc(-c2csc(NC(=O)C3CC3)n2)c1	1	-1	1.6	60*	-16	74*
CCOC(=O)Nc1ccc2c(c1)OCO2	.	.	1.4	.	.	.
Cc1ccc(-c2nc(CSCC(=O)N3CCN(c4ccccn4)CC3)c(C)o2)cc1	1.1	-14	1	-29	88*	-17
FC(F)(F)Oc1ccc(Nc2nc3ccccc3o2)cc1	0.9	2	2.2*	39	-2	71*
CCOC(=O)C1=C(C)N(CCCCCC(=O)O)C(=O)NC1c1cccc(Cl)c1Cl (centres undefined)	.	.	1.2	.	.	.
Cc1nn(Cc2c(Cl)cccc2Cl)c(C)c1NC(=O)c1cnn2c(C(F)F)cc(-c3ccccc3)nc12	.	116*	.	.	-6	.
Cc1cc(OCC(=O)N2CCCC2)ccc1Cl	1	-2	1.3	51*	0	18
CC1N(C)c2cc(NC(=O)c3ccco3)ccc2C1(C)C (centres undefined)	1	-5	1.4	71*	1	33
CCOC(=O)c1c(C)[nH]c(C(=O)Nc2ccc3c(c2)OCO3)c1C	0.9	0	1.2	132*	-13	59*
O=c1c2ccccc2nnn1CSc1ccc2c(c1)OCCO2	.	.	1.4	77*	.	38
COC(=O)[C@@]1(Cc2ccc(F)cc2)[C@H]2c3cc(C(=O)N4CCCC4)n(CCc4ccccn4)c3C[C@H]2CN1C(=O)c1ccccc1	.	.	1.1	.	.	.
O=C(CCCOc1ccc(Cl)cc1Cl)N1CCN(c2ccccn2)CC1	0.9	-2	1.2	16	16	1
CCN(Cc1ccccc1)C(=O)CCCOc1ccccc1	1	2	1.5	32	-2	58*
CCC(C)c1ccc(NC(=S)NCc2cccnc2)cc1 (centres undefined)	.	1	.	.	14	.
CCOC(=O)c1cnn(-c2cc(C)nc3c(-c4ccccc4)cnn23)c1N	0.9	4	1.2	0	-21	14
COc1ccc2c(c1)[nH]c1c(=O)n(CC3CCCO3)cnc12 (centres undefined)	0.9	0	.	51*	-12	17
O=C(OCC(=O)N1CCCCCC1)c1n[nH]c(=O)c2ccccc12	0.9	0	1.2	-9	-9	-12
CC(=O)Cc1nsc(Nc2ccc3c(c2)OCCO3)n1	0.9	-5	1.7	67*	-12	122*
O=C(CCc1ccccc1)Nc1c(F)cccc1F	.	.	2.3*	.	.	.
Cc1ccc2[nH]c3c(c2c1)CCC3=O	0.9	-3	1.1	-4	-14	-3
COc1ccccc1CNC(=S)NC1CCCC1	.	-2	.	.	17	.
COc1ccc(NC(=O)NC23CC4CC(CC(C4)C2)C3)cc1OC	.	13	.	.	2	.
CC(C)CC1NC(=O)N(CC(=O)c2ccc3c(c2)OCCO3)C1=O (centres undefined)	0.9	-1	1.2	84*	-17	57*
CCOC(=O)N1CCN(c2ccc(O)cc2)CC1	.	-3	.	.	54*	.
SMILES	TNAP act DEA	CD11b adhes enh	MT1-MMP txn act	SF1 activator	Mac1 fbg inh	RORa activator
Cn1c(SCc2ccccc2Cl)nnc1-c1cnccn1	0.9	-4	1.6	56*	6	52*
c1c2c(cc3sc(N4CCOCC4)nc13)OCCO2	0.9	-6	0.2	-65	6	-69
Cc1ccccc1-c1nnc(-c2ccccc2)o1	0.9	3	1.4	46	10	2
Nc1nc2sc3c(c2c(=O)s1)CCCC3	0.8	0	1.3	56*	-9	11
CCOc1cc(CNn2nnnc2N)cc(Cl)c1OCC(=O)NC(C)(C)C	.	1	1	.	-11	.
O=c1c2c(nc3cc(-c4ccccc4)[nH]n13)CCC2	1.1	-2	1.1	60*	6	39
Cn1c(-c2ccc(F)cc2)cnc1SCC(=O)Nc1ccccc1N1CCOCC1	0.9	-2	1	70*	-12	39
CCOc1ccc(NC(=O)c2ccccc2OCC(=O)c2ccccc2)cc1	.	-5	.	.	43	.
Cc1ccc(-n2ncc3c(NCc4ccccn4)ncnc32)c(C)c1	1	0	1	-16	-2	0
CCOC(=O)c1ccc(NS(=O)(=O)N2CCCCCC2)cc1	1	8	1.3	24	10	49*
CCCC(=O)Nc1ccc(NC(=O)c2cccc(OC)c2)nc1	0.9	4	1.5	60*	-4	44
Cc1nc2ccc(Cl)cc2nc(C)/c1=N\O	0.9	0	1.4	52*	4	35
COc1ccc(-n2cc(-c3ccc(C)cc3)[n+]3c2SCC3)cc1	.	-1	.	.	43	.
CCCCNC(=O)Nc1cc(C(=O)OC)ccc1Cl	.	-4	.	.	2	.
Brc1cccc(-c2n[nH]c(-c3ccccc3)n2)c1	0.8	0	1.6	65*	11	83*
Fc1cccc(NCc2cn3ccccc3n2)c1	0.9	-1	1.1	72*	6	45
CCNc1nc(CN2CCCCC2)nc2scc(-c3ccccc3)c12	.	-4	.	.	78*	.
COC(=O)CNC(=O)[C@@]1(C)C=C[C@@H](Cc2ccccc2)N1C(=O)OC	.	.	0	.	.	.
Cc1csc(-c2cnn(-c3ccccc3)c2NC(=O)c2cccc(C(F)(F)F)c2)n1	.	3	.	.	7	.
Cc1ccccc1NC(NC(=O)c1cccs1)C(Cl)(Cl)Cl (centres undefined)	.	-3	.	.	9	.
CCOc1ccc2nc(NC(=O)CCn3cccc3)sc2c1	.	0	.	.	5	.
O=C1N=C(N2CCCCC2)SC1=C1CCCCC1	.	-5	1.3	.	5	.
CCCn1nc([N+](=O)[O-])c(C(C#N)c2nc3ccccc3o2)c(Cl)c1=O (centres undefined)	.	-8	.	.	99*	.
Cc1ccc(S(=O)(=O)NCCc2ccncc2)cc1	0.9	7	1.1	-17	-46	-15
COc1ccc(OC)c(N=c2oc3cc(O)ccc3cc2C(N)=O)c1	0.9	-3	1	43	-13	68*
O=c1c2ccccc2nc2n1C(CSCc1ccc(Cl)cc1Cl)CS2 (centres undefined)	.	-3	.	.	3	.
O=S(=O)(Nc1nc2ccccc2s1)c1ccc(Br)s1	0.9	-12	1.5	5	101*	-7
CC(Oc1ccc(Br)cc1)C(=O)Nn1c(=S)[nH]c2ncccc2c1=O (centres undefined)	.	4	.	.	-3	.

From PubChem BioAssay
